Screens from PubChem BioAssay.
PLC-beta3 inh: human PLC-beta3 inhibitors, primary screen, biochemical, fluorescence; 1-phosphatidylinositol 4,5-bisphosphate phosphodiesterase beta-3 (Homo sapiens), Q01970; Purified PLC-beta3, fluorogenic substrate; inhibition, % at 12.2 µM; 0.18% of 370,000 active; AID 720704, 2013; in the data active = inhibition above about 11%;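 also: 0% = median of compound wells on plate and 100% = full blocker control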
PLCg1 inh: PLC-gamma1 enzyme inhibitors, primary screen, biochemical, fluorescence, purified enzyme; 0.84% of 370,000 active; 1-phosphatidylinositol 4,5-bisphosphate phosphodiesterase gamma-1 (Homo sapiens), P19174; fluorogenic substrate; AID 720700, 2013; inhibition, % at 12.2 µM; in the data active = inhibition above about 9.5%
VIM-2 inh: VIM-2 metallo-beta-lactamase inhibitors, primary screen, biochemical, epi-absorbance readout, Pseudomonas aeruginosa enzyme. inhibition, % at 5.6 µM. 0.89% of 290,000 active. purified VIM-2, nitrocefin hydrolysis, epi-absorbance fluorescence;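 active = inhibition above the mean of all tested compounds plus 3 SD, cutoff set per screening run, cut at about 7.5% in these data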;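 also: red hydrolysis product quenches plate fluorescence so inhibitors raise well fluorescence; 0% = enzyme with DMSO and 100% = DMSO without enzyme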
IMP-1 inh: IMP-1 metallo-beta-lactamase inhibitors, primary screen, biochemical, epi-absorbance readout, Pseudomonas aeruginosa enzyme. 0.45% of 290,000 active. inhibition, % at 5.6 µM. metallo-beta-lactamase IMP-1 (Pseudomonas aeruginosa). purified IMP-1, nitrocefin hydrolysis, epi-absorbance fluorescence;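 active = inhibition above the mean plus 3 SD of all compounds in the same screening run, cut at about 4.5% in these data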;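 also: 0% = IMP-1 with DMSO and 100% = DMSO wells lacking enzyme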
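System: purified IMP-1; amount: IMP-1 0.2 nM before substrate addition; compound: single dose, 5.6 µM; times: 25 °C, 15 min preincubation, 25 min reaction; signal: Epi-absorbance via hydrolysed-nitrocefin quenching of white-plate fluorescence, 480/530 nm, EDTA stop; benchmarks: DMSO with and without IMP-1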
PvdQ inh: P. aeruginosa PvdQ acylase inhibitors, primary screen, biochemical, fluorescence, plate reader and imaging, single point; inhibition, % at 10 µM; purified PvdQ acylase; PvdQ acylase [Pseudomonas aeruginosa LESB58]; 0.063% of 340,000 active; AID 488965, 2010; in the data active = inhibition above about 30%, passing the limit was not always enough;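 also: 0% = vehicle neutral wells and 100% = reference inhibitor wells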
The depositor's hits bear a star. In the library only some 2% were active in any assay of this set; here they are far more common.

Cc1nn(CCCC(=O)NCCCN2CCN(C)CC2)c(=O)c2c1sc1ccccc12 was read as PLC-beta3 inh -3, PLCg1 inh 2, VIM-2 inh 12*, IMP-1 inh -2 and PvdQ inh -6.
Screening CCCCN(CC)CCNC(=O)c1cc2c(-c3ccccc3F)nn(C)c2s1 returned PLC-beta3 inh -60, PLCg1 inh -44, VIM-2 inh 9.3*, IMP-1 inh -2 and PvdQ inh 9.
For Cc1ccc(NC(=O)NNC(=O)CSC2CCc3ccccc32)c(C)c1 (centres undefined) the results were PLC-beta3 inh -7 and PLCg1 inh -1.
For CC(=O)c1ccc(-n2c(C)c(C(C)=O)c3cc(O)ccc32)cc1 the results were PLC-beta3 inh -4, PLCg1 inh -4, VIM-2 inh 10*, IMP-1 inh -1 and PvdQ inh -11.
Screening COc1ccc(-c2csc(NC(=O)c3ccc(S(C)(=O)=O)cc3)n2)cc1 returned PLC-beta3 inh -10, PLCg1 inh -6, VIM-2 inh -1, IMP-1 inh 5.6* and PvdQ inh 4.
`CCC1CCc2sc(C(=O)Nc3cc(S(=O)(=O)N4CCOCC4)ccc3OC)cc2C1` (centres undefined) gave PLC-beta3 inh -11 and PLCg1 inh -8.
Screening O=C(OCC#CCSc1nnc(-c2cccc3ccccc23)o1)c1ccsc1 returned PLC-beta3 inh -23 and PLCg1 inh -14.
Screening CC1CCN(c2ccc(C(=O)O)cc2NS(=O)(=O)c2ccccc2[N+](=O)[O-])CC1 returned PLC-beta3 inh 2 and PLCg1 inh 3.
For O=C(NCCOC(=O)c1ccccc1C(=O)OCCNC(=O)c1cccnc1)c1cccnc1 the results were PLC-beta3 inh 12*, PLCg1 inh 8, VIM-2 inh -2, IMP-1 inh 0 and PvdQ inh -12.
Cc1cc(C)c(S(=O)(=O)/N=C2/C=C(Sc3ncn[nH]3)C(=O)c3ccccc32)cc1C was read as PLC-beta3 inh -4, PLCg1 inh 12*, VIM-2 inh -2, IMP-1 inh -3 and PvdQ inh -2.
`CN(C)c1ccc(N=Nc2ccc(S(N)(=O)=O)cc2)cc1` gave PLC-beta3 inh -3, PLCg1 inh 1, VIM-2 inh -3, IMP-1 inh 9.1* and PvdQ inh -7.
CC1CCN(CCCNC(=O)c2n[nH]c(=O)c3ccccc23)CC1 was read as PLC-beta3 inh -2, PLCg1 inh -1, VIM-2 inh -1, IMP-1 inh -4 and PvdQ inh -2.
Screening CCCOc1ccc(Cn2c(=O)oc3ccc(C)cc32)cc1OC returned PLC-beta3 inh 13*, PLCg1 inh 6, VIM-2 inh -3, IMP-1 inh -2 and PvdQ inh -7.
For O=C(CN1C(=O)/C(=C/c2ccccc2Cl)SC1=S)NC1C=CS(=O)(=O)C1 (centres undefined) the results were PLC-beta3 inh -18, PLCg1 inh -7, VIM-2 inh -3, IMP-1 inh 12* and PvdQ inh -13.
C[C@H]1[C@@H](NC(=O)Cc2ccsc2)CC[C@@]23CCCN2C(=O)CCC[C@@H]13 was read as PLC-beta3 inh 0 and PLCg1 inh 1.
Screening S=c1[nH]c2ccccc2n2cccc12 returned PLC-beta3 inh -30, PLCg1 inh -22, VIM-2 inh 8.7*, IMP-1 inh -3 and PvdQ inh -15.
Cc1ccc2nc(C)cc(Nc3ccc4c(c3)OCCO4)c2c1 was read as PLC-beta3 inh 2, PLCg1 inh 1, VIM-2 inh 11*, IMP-1 inh -2 and PvdQ inh 12.
NC(=O)C(c1ccccc1)c1ncc(C(F)(F)F)cc1Cl (centres undefined) was read as PLC-beta3 inh -4, PLCg1 inh 5, VIM-2 inh -1, IMP-1 inh -2 and PvdQ inh 1.
`COc1cc(/C=N/n2c(-c3ccccc3)n[nH]c2=S)cc(OC)c1O` gave PLC-beta3 inh -10, PLCg1 inh -3, VIM-2 inh 1, IMP-1 inh -3 and PvdQ inh -1.
For CN1C(=O)SC(Nc2ccc(F)cc2)C1=O (centres undefined) the results were PLC-beta3 inh -1, PLCg1 inh -2, VIM-2 inh -4, IMP-1 inh -2 and PvdQ inh -10.
For CC(C)C(C#CC1CC1)NCc1ccc2c(c1)OCO2 (centres undefined) the results were PLC-beta3 inh 0 and PLCg1 inh 6.
O=C1Nc2ccccc2S/C1=C/Nc1cccc(Cl)c1 was read as PLC-beta3 inh -5, PLCg1 inh -2, VIM-2 inh 7.8*, IMP-1 inh -2 and PvdQ inh -10.
For COc1ccc(CNc2c(C(=O)O)cnc3c2cnn3C)cc1 the results were PLC-beta3 inh -1, PLCg1 inh 1, VIM-2 inh 9.9*, IMP-1 inh -3 and PvdQ inh 5.
Screening C=CCN1C(=O)[C@@H](CC(=O)NCc2ccc(C)o2)[C@]2(C(=O)OCC)CCCCC/C=C/12 returned PLC-beta3 inh 0 and PLCg1 inh 0.
`O=C(CCCCCCN1C(=O)c2ccccc2C1=O)Nc1nccs1` gave PLC-beta3 inh 2, PLCg1 inh 2, VIM-2 inh -1, IMP-1 inh -2 and PvdQ inh -6.
For COc1ccc(-c2cc(OC(=O)c3ccc(F)cc3)c3c(C)oc(C)c3c(=O)c2)cc1 the results were VIM-2 inh -2 and IMP-1 inh 4.9*.
Screening O=S(=O)(CC1NCc2ccccc21)NCCc1ccccc1 (centres undefined) returned PLC-beta3 inh -2 and PLCg1 inh -2.
Screening CC(C)(C)CCN1CCC[C@H](NC(=O)COc2ccc(F)c(Cl)c2)C1 returned PLC-beta3 inh 0 and PLCg1 inh -1.
Screening CCCc1cc(=O)oc2cc(OCC(=O)Nc3ccc(S(N)(=O)=O)cc3)ccc12 returned PLC-beta3 inh -4, PLCg1 inh 2, VIM-2 inh -1, IMP-1 inh 15* and PvdQ inh 3.
Screening CCN(C(=O)c1nn(-c2ccc(OC)cc2)c(=O)c2c1c1ccccc1n2C)c1ccc(OC)cc1 returned PLC-beta3 inh -1, PLCg1 inh 3, VIM-2 inh 0, IMP-1 inh -4 and PvdQ inh -10.
